Experimental data: ChEMBL document CHEMBL2440035, “Azetidines and spiro azetidines as novel P2 units in hepatitis C virus NS3 protease inhibitors” (Bioorg Med Chem Lett, 2013)

Legend:
Hepatitis C virus [1] = assay: Antiviral activity against Hepatitis C virus infected in human HuH7 cells assessed as viral RNA replication; type: functional, organism-based, Hepacivirus hominis; settings: Huh-7
In short: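 Subgenomic HCV replicon in Huh7 cells; inhibition of HCV RNA replication measured by extraction and amplification of HCV RNA. Each concentration run in triplicate and reported as mean; EC50 derived.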

Hepatitis C virus [2] = assay: Ratio of EC90 for Hepatitis C virus genotype 1b NS3/4A protease A156T mutant to EC90 Hepatitis C virus genotype 1b wild type NS3/4A protease; design: species or system Hepatitis C virus subtype 1b
In short: (§1)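 Genotype 1b NS3 protease enzyme panel: wild type plus resistance mutants A156T, R155K, D168V, V36M, A156S, V170A and D168A. […] Resistance is expressed as the fold increase of each mutant's value over the wild-type value.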

Cathepsin S = Cathepsin S (Homo sapiens, UniProt P25774); assay: Inhibition of human cathepsin S
Hepatitis C virus [3] = assay: Inhibition of Hepatitis C virus genotype 1b NS3/4A protease D168V mutant; design: species or system Hepatitis C virus subtype 1b
In short: (§2)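 Panel of genotype 1b NS3 protease enzymes (wild type and mutants). IC50 and IC90 are averages ± standard error from 2 independent assays. Fold change versus wild type given in parentheses.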

Hepatitis C virus [4] = assay: Ratio of EC50 for Hepatitis C virus genotype 1b NS3/4A protease R155K mutant to EC50 Hepatitis C virus genotype 1b wild type NS3/4A protease; design: species or system Hepatitis C virus subtype 1b; in short: as §1
Plasminogen = Plasminogen (Homo sapiens, UniProt P00747); assay: Inhibition of human plasmin
Hepatitis C virus [5] = assay: Inhibition of Hepatitis C virus genotype 1b NS3/4A protease V170A mutant; design: species or system Hepatitis C virus subtype 1b; in short: as §2
Hepatitis C virus [6] = assay: Ratio of EC90 for Hepatitis C virus genotype 1b NS3/4A protease D168V mutant to EC90 Hepatitis C virus genotype 1b wild type NS3/4A protease; design: species or system Hepatitis C virus subtype 1b; in short: as §1
Huh-7 = assay: Cytotoxicity against human HuH7 cells; type: cell-based
In short: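 Huh7 cytotoxicity measured together with the replicon antiviral assay, by extraction and amplification of ribosomal RNA. Each concentration run in triplicate and reported as mean.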

Hepatitis C virus [7] = assay: Inhibition of Hepatitis C virus genotype 1b NS3/4A protease A156S mutant; design: species or system Hepatitis C virus subtype 1b; in short: as §2
[8] = biological target: T1, Neutrophil elastase (Homo sapiens) (UniProt P08246); assay: (§3) Inhibition of human neutrophil elastase
T1 sequence (whole entry): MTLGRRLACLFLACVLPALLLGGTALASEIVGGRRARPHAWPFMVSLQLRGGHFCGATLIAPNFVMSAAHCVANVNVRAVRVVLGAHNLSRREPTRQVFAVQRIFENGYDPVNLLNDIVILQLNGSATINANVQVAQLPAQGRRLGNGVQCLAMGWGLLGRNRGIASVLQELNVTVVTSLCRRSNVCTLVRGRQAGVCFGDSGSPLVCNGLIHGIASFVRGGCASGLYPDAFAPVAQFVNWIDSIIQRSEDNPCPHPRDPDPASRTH

Neutrophil elastase = biological target: T2, Neutrophil elastase (Homo sapiens, UniProt P08246); assay: as §3
T2 sequence (P08246 whole entry): T1 sequence (whole entry)

CCRF-CEM = assay: Cytotoxicity against human CEM cells; type: cell-based
In short: (§4)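 Cytotoxicity was profiled in three cell types: primary human peripheral blood mononuclear (PBM) cells, CEM (a human T-cell-derived line) and Vero (African green monkey kidney epithelial cells).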

Vero = assay: Cytotoxicity against african green monkey Vero cells; type: cell-based; settings: chlorocebus sabaeus; in short: as §4
PBMC = assay: Cytotoxicity against human PBMC; type: cell-based; in short: as §4
Hepatitis C virus [9] = assay: Inhibition of Hepatitis C virus genotype 1b wild type NS3/4A protease; design: species or system Hepatitis C virus subtype 1b; in short: as §2
Hepatitis C virus [10] = assay: Inhibition of Hepatitis C virus genotype 1b NS3/4A protease D168A mutant; design: species or system Hepatitis C virus subtype 1b; in short: as §2
Hepatitis C virus [11] = assay: Ratio of EC50 for Hepatitis C virus genotype 1b NS3/4A protease D168A mutant to EC50 Hepatitis C virus genotype 1b wild type NS3/4A protease; design: species or system Hepatitis C virus subtype 1b; in short: as §1
Hepatitis C virus [12] = assay: Ratio of EC50 for Hepatitis C virus genotype 1b NS3/4A protease V36M mutant to EC50 Hepatitis C virus genotype 1b wild type NS3/4A protease; design: species or system Hepatitis C virus subtype 1b; in short: as §1
Hepatitis C virus [13] = assay: Ratio of EC50 for Hepatitis C virus genotype 1b NS3/4A protease D168V mutant to EC50 Hepatitis C virus genotype 1b wild type NS3/4A protease; design: species or system Hepatitis C virus subtype 1b; in short: as §1
Hepatitis C virus [14] = assay: Ratio of EC90 for Hepatitis C virus genotype 1b NS3/4A protease V36M mutant to EC90 Hepatitis C virus genotype 1b wild type NS3/4A protease; design: species or system Hepatitis C virus subtype 1b; in short: as §1
Hepatitis C virus [15] = assay: Ratio of EC90 for Hepatitis C virus genotype 1b NS3/4A protease V170A mutant to EC90 Hepatitis C virus genotype 1b wild type NS3/4A protease; design: species or system Hepatitis C virus subtype 1b; in short: as §1
Hepatitis C virus [16] = assay: Inhibition of Hepatitis C virus genotype 1b NS3/4A protease R155K mutant; design: species or system Hepatitis C virus subtype 1b; in short: as §2
Prothrombin = Prothrombin (Homo sapiens, UniProt P00734); assay: Inhibition of human thrombin
Hepatitis C virus [17] = assay: Inhibition of Hepatitis C virus genotype 1b NS3/4A protease V36M mutant; design: species or system Hepatitis C virus subtype 1b; in short: as §2
Hepatitis C virus [18] = assay: Ratio of EC90 for Hepatitis C virus genotype 1b NS3/4A protease D168A mutant to EC90 Hepatitis C virus genotype 1b wild type NS3/4A protease; design: species or system Hepatitis C virus subtype 1b; in short: as §1
Hepatitis C virus [19] = assay: Ratio of EC90 for Hepatitis C virus genotype 1b NS3/4A protease R155K mutant to EC90 Hepatitis C virus genotype 1b wild type NS3/4A protease; design: species or system Hepatitis C virus subtype 1b; in short: as §1
Hepatitis C virus [20] = assay: Ratio of EC50 for Hepatitis C virus genotype 1b NS3/4A protease A156S mutant to EC50 Hepatitis C virus genotype 1b wild type NS3/4A protease; design: species or system Hepatitis C virus subtype 1b; in short: as §1
Hepatitis C virus [21] = assay: Inhibition of Hepatitis C virus genotype 1b NS3/4A protease A156T mutant; design: species or system Hepatitis C virus subtype 1b; in short: as §2
Hepatitis C virus [22] = assay: Ratio of EC50 for Hepatitis C virus genotype 1b NS3/4A protease A156T mutant to EC50 Hepatitis C virus genotype 1b wild type NS3/4A protease; design: species or system Hepatitis C virus subtype 1b; in short: as §1
Hepatitis C virus [23] = assay: Ratio of EC90 for Hepatitis C virus genotype 1b NS3/4A protease A156S mutant to EC90 Hepatitis C virus genotype 1b wild type NS3/4A protease; design: species or system Hepatitis C virus subtype 1b; in short: as §1
Hepatitis C virus [24] = assay: Ratio of EC50 for Hepatitis C virus genotype 1b NS3/4A protease V170A mutant to EC50 Hepatitis C virus genotype 1b wild type NS3/4A protease; design: species or system Hepatitis C virus subtype 1b; in short: as §1

Sequence of Plasminogen (P00747 97-580 limits assumed): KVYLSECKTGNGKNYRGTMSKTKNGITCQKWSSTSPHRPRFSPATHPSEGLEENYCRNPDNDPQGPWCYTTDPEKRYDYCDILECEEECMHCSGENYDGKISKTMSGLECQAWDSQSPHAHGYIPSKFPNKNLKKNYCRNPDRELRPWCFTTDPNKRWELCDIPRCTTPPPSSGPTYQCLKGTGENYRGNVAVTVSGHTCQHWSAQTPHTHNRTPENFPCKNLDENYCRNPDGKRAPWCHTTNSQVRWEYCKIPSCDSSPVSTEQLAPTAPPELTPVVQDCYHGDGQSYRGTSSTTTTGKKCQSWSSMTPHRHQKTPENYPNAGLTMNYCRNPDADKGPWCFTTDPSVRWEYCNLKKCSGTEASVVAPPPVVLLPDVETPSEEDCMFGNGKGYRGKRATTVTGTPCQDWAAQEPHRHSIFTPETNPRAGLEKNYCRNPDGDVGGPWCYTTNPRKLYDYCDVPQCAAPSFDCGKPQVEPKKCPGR
Sequence of Plasminogen (P00747 581-810 limits assumed): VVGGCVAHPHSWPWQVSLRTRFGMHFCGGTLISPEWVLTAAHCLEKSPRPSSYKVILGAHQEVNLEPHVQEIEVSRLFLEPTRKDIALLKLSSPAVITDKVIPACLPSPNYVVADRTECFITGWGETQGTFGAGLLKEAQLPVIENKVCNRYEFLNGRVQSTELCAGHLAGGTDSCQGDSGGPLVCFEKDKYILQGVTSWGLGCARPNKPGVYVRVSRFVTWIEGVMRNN

## CCCC(NC(=O)C1N(C(=O)[C@@H](NC(=O)[C@@H](NC(=O)c2cnccn2)C2CCCCC2)C(C)(C)C)CC12CCCCC2)C(=O)C(=O)NC1CC1 (stereo partly specified)
Hepatitis C virus [1]
  EC50: 2.3 µM
  EC90: 6.4 µM
Hepatitis C virus [2]
  Ratio: >10
Cathepsin S
  IC50: > 100 µM
  IC90: > 100 µM
Hepatitis C virus [3]
  EC50: 0.4 µM
  EC90: 3.3 µM
Hepatitis C virus [4]
  Ratio EC50: 7.1
Plasminogen
  IC50: > 100 µM
  IC90: > 100 µM
Hepatitis C virus [5]
  EC50: > 1 µM
  EC90: 8.7 µM
Hepatitis C virus [6]
  Ratio: 0.3
Huh-7
  CC50: > 10 µM
Hepatitis C virus [7]
  EC50: 43 µM
  EC90: > 100 µM
[8]
  IC90: 85 µM
Neutrophil elastase
  IC50: 7.8 µM
CCRF-CEM
  CC50: 16 µM
Vero
  CC50: 27 µM
PBMC
  CC50: 32 µM
Hepatitis C virus [9]
  EC50: 0.78 µM
  EC90: 9.81 µM
Hepatitis C virus [10]
  EC50: 0.72 µM
  EC90: 8.2 µM
Hepatitis C virus [11]
  Ratio EC50: 0.9
Hepatitis C virus [12]
  Ratio EC50: 8.8
Hepatitis C virus [13]
  Ratio EC50: 0.5
Hepatitis C virus [14]
  Ratio: 7.6
Hepatitis C virus [15]
  Ratio: 0.9
Hepatitis C virus [16]
  EC50: 5.5 µM
  EC90: 64 µM
Prothrombin
  IC50: < 1 µM
  IC90: < 1.7 µM
Hepatitis C virus [17]
  EC50: 6.9 µM
  EC90: 75 µM
Hepatitis C virus [18]
  Ratio: 0.8
Hepatitis C virus [19]
  Ratio: 6.6
Hepatitis C virus [20]
  Ratio EC50: 55
Hepatitis C virus [21]
  EC50: > 100 µM
  EC90: > 100 µM

## CC[C@@H]1C[C@]1(NC(=O)[C@@H]1C[C@@H]2CN1C(=O)[C@H](C(C)(C)C)NC(=O)OCC(C)(C)CCCCc1cccc3c1CN(C3)C(=O)O2)C(=O)NS(=O)(=O)C1CC1
Hepatitis C virus [2]
  Ratio: >77
Cathepsin S
  IC50: 78 µM
  IC90: > 100 µM
Hepatitis C virus [3]
  EC50: > 1 µM
  EC90: > 1 µM
Plasminogen
  IC50: > 100 µM
  IC90: > 100 µM
Hepatitis C virus [5]
  EC50: 0.0046 µM
  EC90: 0.01 µM
Hepatitis C virus [6]
  Ratio: >77
Hepatitis C virus [7]
  EC50: < 0.001 µM
  EC90: 0.017 µM
[8]
  IC90: > 100 µM
Neutrophil elastase
  IC50: > 100 µM
Hepatitis C virus [9]
  EC50: 0.0062 µM
  EC90: 0.013 µM
Hepatitis C virus [10]
  EC50: 2.4 µM
  EC90: 11 µM
Hepatitis C virus [11]
  Ratio EC50: 390
Hepatitis C virus [12]
  Ratio EC50: 7.2
Hepatitis C virus [14]
  Ratio: 7.8
Hepatitis C virus [15]
  Ratio: 0.8
Hepatitis C virus [16]
  EC50: > 1 µM
  EC90: > 1 µM
Prothrombin
  IC50: > 100 µM
  IC90: > 100 µM
Hepatitis C virus [17]
  EC50: 0.045 µM
  EC90: 0.1 µM
Hepatitis C virus [22]
  Ratio EC50: 150
Hepatitis C virus [18]
  Ratio: 840
Hepatitis C virus [23]
  Ratio: 1.3
Hepatitis C virus [24]
  Ratio EC50: 0.7
Hepatitis C virus [21]
  EC50: 0.91 µM
  EC90: > 1 µM

## CC(C)(C)NC(=O)N[C@H](C(=O)N1C[C@H]2[C@@H]([C@H]1C(=O)NC(CC1CCC1)C(=O)C(N)=O)C2(C)C)C(C)(C)C (stereo partly specified) [BOCEPREVIR]
Hepatitis C virus [1]
  EC50: 0.01 µM
  EC90: 0.03 µM
Cathepsin S
  IC50: > 100 µM
  IC90: > 100 µM
Hepatitis C virus [3]
  EC90: 0.9 µM
Plasminogen
  IC50: > 100 µM
  IC90: > 100 µM
Hepatitis C virus [5]
  EC90: 7.7 µM
Huh-7
  CC50: > 10 µM
Hepatitis C virus [7]
  EC90: ≥ 100 µM
[8]
  IC90: > 100 µM
Neutrophil elastase
  IC50: ≥ 100 µM
CCRF-CEM
  CC50: > 100 µM
Vero
  CC50: > 100 µM
PBMC
  CC50: > 100 µM
Hepatitis C virus [9]
  EC90: 1 µM
Hepatitis C virus [10]
  EC90: 4.7 µM
Hepatitis C virus [16]
  EC90: 4.8 µM
Prothrombin
  IC50: < 1 µM
  IC90: < 1.4 µM
Hepatitis C virus [17]
  EC90: 5.6 µM
Hepatitis C virus [21]
  EC90: > 100 µM

## CCC[C@H](NC(=O)[C@@H]1[C@H]2CCC[C@H]2CN1C(=O)[C@@H](NC(=O)[C@@H](NC(=O)c1cnccn1)C1CCCCC1)C(C)(C)C)C(=O)C(=O)NC1CC1
Hepatitis C virus [1]
  EC50: 0.4 µM
  EC90: 0.9 µM
Hepatitis C virus [2]
  Ratio: >130
Cathepsin S
  IC50: > 100 µM
  IC90: > 100 µM
Hepatitis C virus [3]
  EC50: 0.08 µM
  EC90: 0.74 µM
Hepatitis C virus [4]
  Ratio EC50: 13
Plasminogen
  IC50: 8.7 µM
Hepatitis C virus [5]
  EC50: 0.2 µM
  EC90: 1.5 µM
Hepatitis C virus [6]
  Ratio: 0.9
Huh-7
  CC50: > 10 µM
Hepatitis C virus [7]
  EC50: 2.2 µM
  EC90: 52 µM
[8]
  IC90: > 100 µM
Hepatitis C virus [9]
  EC50: 0.06 µM
  EC90: 0.78 µM
Hepatitis C virus [10]
  EC50: 0.58 µM
  EC90: 0.69 µM
Hepatitis C virus [11]
  Ratio EC50: 1
Hepatitis C virus [12]
  Ratio EC50: 8.5
Hepatitis C virus [13]
  Ratio EC50: 1.3
Hepatitis C virus [14]
  Ratio: 6.5
Hepatitis C virus [15]
  Ratio: 1.9
Hepatitis C virus [16]
  EC50: 0.8 µM
  EC90: 8.3 µM
Prothrombin
  IC50: < 1 µM
  IC90: < 1 µM
Hepatitis C virus [17]
  EC50: 0.51 µM
  EC90: 5.1 µM
Hepatitis C virus [22]
  Ratio EC50: 780
Hepatitis C virus [18]
  Ratio: 0.9
Hepatitis C virus [23]
  Ratio: 66
Hepatitis C virus [24]
  Ratio EC50: 3.3
Hepatitis C virus [19]
  Ratio: 11
Hepatitis C virus [20]
  Ratio EC50: 37
Hepatitis C virus [21]
  EC50: 46 µM
  EC90: > 100 µM
